Measurements collected from several papers.
Compare with care: the assays were run in different laboratories.
CDK7 with cyclin H: Cyclin-dependent kinase 7, with cyclin H (CDK7, Homo sapiens, UniProt P50613)
HTR1B: 5-hydroxytryptamine receptor 1B (HTR1B, Homo sapiens, UniProt P28222)
PTGER4: Prostaglandin E2 receptor EP4 subtype (PTGER4, Homo sapiens, UniProt P35408)

CO[C@H]1/C=C/O[C@@]2(C)Oc3c(C)c(O)c4c(O)c(c(/C=N/N5CCN(C)CC5)c(O)c4c3C2=O)NC(=O)/C(C)=C\C=C\[C@H](C)[C@H](O)[C@@H](C)[C@@H](O)[C@@H](C)[C@H](OC(C)=O)[C@@H]1C  inhibition (CDK7 with cyclin H; enzyme activity; inhibitor; ADP detection; 10 µM): 23.1%
CN(C)C1CCN(CC#Cc2nn(C3CCCC3)c3nc(NCc4ccccc4)ncc23)C1 (stereo not shown)  inhibition (Tyrosine-protein kinase SYK (SYK, Homo sapiens, UniProt P43405); enzyme activity; inhibitor; FRET; 1 µM): 0%
COc1cc(NC(C)=O)c(Cl)cc1C(=O)Nc1nccs1  inhibition (HTR1B; ligand displacement; radioligand; 10 µM): -0.8%
CS(=O)(=O)Nc1cccc(-c2csc(NC(=O)CSc3nc4nccnc4c(=O)n3CCc3ccccc3)n2)c1  inhibition (Phosphatidylinositol 4-phosphate 5-kinase type-1 beta (PIP5K1B, Homo sapiens, UniProt O14986); enzyme activity; inhibitor; 10 µM): 3%
N#Cc1cc(Cn2c(N3CCCC3)nc3ccccc32)ccc1F  inhibition (HTR1B; ligand displacement; radioligand; 10 µM): -19.3%
O=c1cc(-c2ccccc2)oc2c1ccc1ccccc12  inhibition (CDK7 with cyclin H; enzyme activity; inhibitor; ADP detection; 10 µM): 29.9%
O=C(c1ccc(Cl)cc1)N(Cc1ccccc1)C1CCCCC1  inhibition (Calcitonin-gene-related peptide receptor, CALCRL/RAMP1 (Homo sapiens, UniProt O60894+Q16602); cell-free assay; 10 µM): -20.2%
CC1=C(/C=C/C(C)=C/C=C/C(C)=C/C=C/C=C(C)/C=C/C=C(C)/C=C/C2=C(C)CCCC2(C)C)C(C)(C)CCC1  inhibition (CDK7 with cyclin H; enzyme activity; inhibitor; ADP detection; 10 µM): 19.7%
Ic1cccc2cnccc12  inhibition (PTGER4; ligand displacement; radioligand; 10 µM): -6%
Cc1ccc(S(=O)(=O)N[C@@H](CC(=O)NC(C)(C)C)C(=O)NCc2ccccc2)cc1  inhibition (Proteasome component C5/PSMB8 (Homo sapiens, UniProt P20618+P28062); enzyme activity; inhibitor; 100 µM): ≤ 50%
Oc1cccc(Nc2nc(-c3ccc(F)cc3F)cs2)c1  inhibition (HTR1B; ligand displacement; radioligand; 10 µM): -7.1%
COc1c(C(=O)/C=C(\O)c2ccccc2)ccc2occc12  inhibition (CDK7 with cyclin H; enzyme activity; inhibitor; ADP detection; 10 µM): -26%
CCN(c1cc(C#CCN2CCOCC2)cc(C(=O)NCc2c(C)cc(C)[nH]c2=O)c1C)[C@H]1CC[C@H](N(C)CCOC)CC1  inhibition (Histone-lysine N-methyltransferase EHMT2 (EHMT2, Homo sapiens, UniProt Q96KQ7); enzyme activity; inhibitor; 1 µM): 7%
CC(/C=C/C=C(\C)C(=O)O[C@@H]1O[C@H](CO[C@@H]2O[C@H](CO)[C@@H](O)[C@H](O)[C@H]2O)[C@@H](O)[C@H](O)[C@H]1O)=C\C=C\C=C(C)\C=C\C=C(/C)C(=O)O[C@@H]1O[C@H](CO[C@@H]2O[C@H](CO)[C@@H](O)[C@H](O)[C@H]2O)[C@@H](O)[C@H](O)[C@H]1O  inhibition (CDK7 with cyclin H; enzyme activity; inhibitor; ADP detection; 10 µM): 22.8%
CCN(CC)c1ccc(C2Nc3ccc(C(=O)c4ccccc4)cc3NC3=C2C(=O)CC(C)(C)C3)cc1 (stereo not shown)  inhibition (PTGER4; ligand displacement; radioligand; 10 µM): 7%
O=C(c1ccc(F)cc1)N(Cc1ccccc1)C1CCCCC1  inhibition (PTGER4; cell-free assay; 10 µM): 6%
